Data published in ChEMBL document CHEMBL1138578, “Synthesis and antibacterial activity of nitroaryl thiadiazole-gatifloxacin hybrids” (Eur J Med Chem, 2009).
Values after ≈ are worked out from the molar mass of the structure shown.

How the values were obtained:
Staphylococcus aureus = assay: Antibacterial activity against Staphylococcus aureus ATCC 25923 after 18 hrs by conventional agar dilution method; assay type: functional; conditions: ATCC 25923, 18 h
How it was run: (§1)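 Twofold dilutions in DMSO (1 mL) mixed into molten Mueller–Hinton agar (19 mL) at 50 °C. Inocula adjusted at 600 nm to about 0.5 McFarland (1.5 × 10⁸ CFU/mL), then diluted in 0.85% saline to 10⁷ CFU/mL. Plates spot-inoculated at 10⁴ CFU/spot and incubated 35–37 °C for 18 h. MIC is the lowest concentration giving no visible growth. DMSO-only control plates included.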

Serratia marcescens = assay: Antibacterial activity against Serratia marcescens PTCC 1111 after 18 hrs by conventional agar dilution method; assay type: functional; conditions: PTCC 1111, 18 h; how it was run: as §1
Enterococcus faecalis = assay: Antibacterial activity against Enterococcus faecalis NCTC 6013 after 18 hrs by conventional agar dilution method; assay type: functional; conditions: NCTC 6013, 18 h; how it was run: as §1
Bacillus subtilis = assay: Antibacterial activity against Bacillus subtilis ATCC 6051 after 18 hrs by conventional agar dilution method; assay type: functional; conditions: ATCC 6051, 18 h; how it was run: as §1
Pseudomonas aeruginosa = assay: Antibacterial activity against Pseudomonas aeruginosa ATCC 27853 after 18 hrs by conventional agar dilution method; assay type: functional; conditions: ATCC 27853, 18 h; how it was run: as §1
Klebsiella pneumoniae = assay: Antibacterial activity against Klebsiella pneumoniae ATCC 10031 after 18 hrs by conventional agar dilution method; assay type: functional; conditions: ATCC 10031, 18 h; how it was run: as §1
Micrococcus luteus = assay: Antibacterial activity against Micrococcus luteus ATCC 1110 after 18 hrs by conventional agar dilution method; assay type: functional; conditions: ATCC 1110, 18 h; how it was run: as §1
[1] = test system: Staphylococcus epidermidis; assay: Antibacterial activity against Staphylococcus epidermidis ATCC 4940 after 18 hrs by conventional agar dilution method; assay type: functional; conditions: ATCC 4940, 18 h; how it was run: as §1
Streptococcus pneumoniae = assay: Antibacterial activity against Streptococcus pneumoniae ATCC 1240 after 18 hrs by conventional agar dilution method; assay type: functional; conditions: ATCC 1240, 18 h; how it was run: as §1
Shigella flexneri = assay: Antibacterial activity against Shigella flexneri NCTC 8516 after 18 hrs by conventional agar dilution method; assay type: functional; conditions: NCTC 8516, 18 h; how it was run: as §1
[2] = test system: Salmonella enterica subsp. enterica serovar Typhi str. CT18; assay: Antibacterial activity against Salmonella typhi ATCC 19430 after 18 hrs by conventional agar dilution method; assay type: functional; conditions: ATCC 19430, 18 h
How it was run: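 Twofold dilutions in DMSO mixed into molten Mueller–Hinton agar at 50 °C. Inoculum adjusted at 600 nm to about 0.5 McFarland (1.5 ×10⁸ CFU/mL), then diluted in 0.85% saline to 10⁷ CFU/mL. Plates spot-inoculated at 10⁴ CFU/spot and incubated at 35–37 °C for 18 h. MIC taken as the lowest concentration with no visible growth. DMSO solvent control run at matching dilutions.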

[3] = Cytotoxicity against mouse NIH/3T3 cells after 72 hrs by MTT assay; assay type: cell-based; conditions: NIH3T3, 72 h
How it was run: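 Exponential-phase NIH/3T3 fibroblasts trypsinized and diluted in complete medium to 5 × 10⁴ cells/mL, then plated in 96-well plates. Serial compound dilutions added, each in triplicate, with cell-only wells as the viability control. Incubation 72 h, then MTT (5 mg/mL solution) added for 1 h and the medium replaced for colorimetric read-out.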

Escherichia coli = assay: Antibacterial activity against Escherichia coli ATCC 25922 after 18 hrs by conventional agar dilution method; assay type: functional; conditions: ATCC 25922, 18 h; how it was run: as §1

Row | Structure (SMILES) | MIC (Staphylococcus aureus) [µg/mL] | MIC (Serratia marcescens) [µg/mL] | MIC (Enterococcus faecalis) [µg/mL] | MIC (Bacillus subtilis) [µg/mL] | MIC (Pseudomonas aeruginosa) [µg/mL] | MIC (Klebsiella pneumoniae) [µg/mL] | MIC (Micrococcus luteus) [µg/mL] | MIC [1] [µg/mL] | MIC (Streptococcus pneumoniae) [µg/mL] | MIC (Shigella flexneri) [µg/mL] | MIC [2] [µg/mL] | IC50 [3] [µM] | MIC (Escherichia coli) [µg/mL]
1 | COc1c(N2CCN(c3nnc(-c4ncc([N+](=O)[O-])n4C)s3)C(C)C2)c(F)cc2c(=O)c(C(=O)O)cn(C3CC3)c12 (stereo unspecified) | 0.0313 (≈ 0.0535 µM) | 64 (≈ 109 µM) | 4 (≈ 6.84 µM) | 0.5 (≈ 0.855 µM) | > 64 | 0.5 (≈ 0.855 µM) | 2 (≈ 3.42 µM) | 0.5 (≈ 0.855 µM) | 1 (≈ 1.71 µM) | 1 (≈ 1.71 µM) | 0.25 (≈ 0.428 µM) | 246 | 16 (≈ 27.4 µM)
2 | COc1c(N2CCN(c3nnc(-c4ccc([N+](=O)[O-])s4)s3)C(C)C2)c(F)cc2c(=O)c(C(=O)O)cn(C3CC3)c12 (stereo unspecified) | 0.5 (≈ 0.852 µM) | 8 (≈ 13.6 µM) | 2 (≈ 3.41 µM) | 0.5 (≈ 0.852 µM) | > 64 | 16 (≈ 27.3 µM) | 4 (≈ 6.82 µM) | 0.125 (≈ 0.213 µM) | 0.25 (≈ 0.426 µM) | 1 (≈ 1.7 µM) | 1 (≈ 1.7 µM) | 243 | 32 (≈ 54.5 µM)
3 | COc1c(N2CCN(c3nnc(-c4ccc([N+](=O)[O-])o4)s3)C(C)C2)c(F)cc2c(=O)c(C(=O)O)cn(C3CC3)c12 (stereo unspecified) | 0.125 (≈ 0.219 µM) | 8 (≈ 14 µM) | 0.125 (≈ 0.219 µM) | 0.0039 (≈ 0.00684 µM) | > 64 | 1 (≈ 1.75 µM) | 0.125 (≈ 0.219 µM) | 0.0078 (≈ 0.0137 µM) | 0.25 (≈ 0.438 µM) | 0.5 (≈ 0.876 µM) | 1 (≈ 1.75 µM) | 238 | 1 (≈ 1.75 µM)
4 | COc1c(N2CCN(c3nnc(-c4ccccc4[N+](=O)[O-])s3)C(C)C2)c(F)cc2c(=O)c(C(=O)O)cn(C3CC3)c12 (stereo unspecified) | 32 (≈ 55.1 µM) | 16 (≈ 27.6 µM) | 2 (≈ 3.44 µM) | 0.0625 (≈ 0.108 µM) | > 64 | 64 (≈ 110 µM) | 0.5 (≈ 0.861 µM) | 0.0625 (≈ 0.108 µM) | 0.25 (≈ 0.431 µM) | 16 (≈ 27.6 µM) | 16 (≈ 27.6 µM) | 168 | 16 (≈ 27.6 µM)
5 | COc1c(N2CCN(c3nnc(-c4ccc([N+](=O)[O-])cc4)s3)C(C)C2)c(F)cc2c(=O)c(C(=O)O)cn(C3CC3)c12 (stereo unspecified) | 32 (≈ 55.1 µM) | 16 (≈ 27.6 µM) | 1 (≈ 1.72 µM) | 0.0313 (≈ 0.0539 µM) | > 64 | 64 (≈ 110 µM) | 0.25 (≈ 0.431 µM) | 0.0625 (≈ 0.108 µM) | 0.0625 (≈ 0.108 µM) | 8 (≈ 13.8 µM) | 8 (≈ 13.8 µM) | 223 | 16 (≈ 27.6 µM)
6 | COc1c(N2CCN(c3nnc(-c4cccc([N+](=O)[O-])c4)s3)C(C)C2)c(F)cc2c(=O)c(C(=O)O)cn(C3CC3)c12 (stereo unspecified) | > 64 | > 64 | > 64 | 32 (≈ 55.1 µM) | > 64 | > 64 | 1 (≈ 1.72 µM) | 0.0313 (≈ 0.0539 µM) | 1 (≈ 1.72 µM) | > 64 | > 64 | 161 | > 64
7 | COc1c(N2CCNC(C)C2)c(F)cc2c(=O)c(C(=O)O)cn(C3CC3)c12 (stereo unspecified) [GATIFLOXACIN] | 0.25 (≈ 0.666 µM) | 0.5 (≈ 1.33 µM) | 0.5 (≈ 1.33 µM) | 0.5 (≈ 1.33 µM) | 2 (≈ 5.33 µM) | 0.5 (≈ 1.33 µM) | 1 (≈ 2.66 µM) | 0.0625 (≈ 0.166 µM) | 0.25 (≈ 0.666 µM) | 0.0625 (≈ 0.166 µM) | 0.0625 (≈ 0.166 µM) | 596 | 1 (≈ 2.66 µM)
